For assay [1], the target named is Gastrin-releasing peptide receptor (Mus musculus, UniProt P21729). As to the kind of experiment: Inhibition against Swiss 3T3 murine fibroblast cells. It counts as functional, cell-based. Summed up:
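Competitive binding on confluent Swiss 3T3 monolayers grown in DMEM with 10% FBS and 2 mM glutamine. [3H-Phe15]GRP-15-27 amide used at 2 nM final, at 15 °C for 1–2 h. Nonspecific binding defined with excess unlabeled GRP. Run in triplicate in at least two trials; mean IC50 reported.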

Assay [2] is described as follows: Compound was evaluated for mitogenic stimulation against Swiss 3T3 murine fibroblast cells. It counts as functional, cell-based, Mus musculus. Summed up: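 Confluent Swiss 3T3 monolayers held in serum-free DMEM for 48 h, then peptide and 23 nM [3H]thymidine added. After 48 h more, cells detached with trypsin/5 mM EDTA and filter-harvested to measure [3H]thymidine uptake. EC50 is the mean of at least two independent experiments.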

The structures appear in SMILES notation. pEC50, pIC50: −log10 of the molar value. Non-standard residues stand in square brackets, D forms with d. Residues, ends and D or L forms follow the SMILES beside them. *: point of attachment. NHCH(iBu)2 = CC(C)CC(CC(C)C)N*; X1 = CC(C)CCOC[C@H](CC(C)C)N*; X11 = CCCCC[C@@H](CC(C)C)N*; Leu(ol) = CC(C)C[C@H](N)CO; X10 = CCCOC[C@H](CC(C)C)N*; X4 = CCCCCC[C@H](CC(C)C)N*; X12 = CCCC[C@H](CC(C)C)N*; X8 = CCCC[C@@H](CC(C)C)N*; X5 = CCOC[C@H](CC(C)C)N*; X9 = CCC[C@@H](CC(C)C)N*; X3 = COC[C@H](CC(C)C)N*; X6 = CCC[C@H](CC(C)C)N*; X2 = CCCCC(CCCC)N*

Sequence of Gastrin-releasing peptide receptor (P21729 whole entry): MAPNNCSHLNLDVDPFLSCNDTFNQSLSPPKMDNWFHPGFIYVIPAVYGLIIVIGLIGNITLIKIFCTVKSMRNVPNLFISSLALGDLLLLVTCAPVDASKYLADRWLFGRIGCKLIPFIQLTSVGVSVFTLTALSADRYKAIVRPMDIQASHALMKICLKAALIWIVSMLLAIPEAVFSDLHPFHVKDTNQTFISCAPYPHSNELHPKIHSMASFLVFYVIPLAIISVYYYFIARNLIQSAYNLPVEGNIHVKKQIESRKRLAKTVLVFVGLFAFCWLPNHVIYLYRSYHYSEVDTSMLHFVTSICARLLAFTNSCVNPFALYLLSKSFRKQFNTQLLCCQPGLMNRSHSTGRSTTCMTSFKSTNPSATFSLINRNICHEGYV

In assay [1], `CCCCC(CCCC)NC(=O)[C@H](Cc1cnc[nH]1)NC(=O)CNC(=O)[C@@H](NC(=O)[C@H](C)NC(=O)[C@H](Cc1c[nH]c2ccccc12)NC(=O)[C@H](Cc1cnc[nH]1)NC(C)=O)C(C)C` (Ac-HWAVGH-X2) gave a negative-log IC50 (pIC50) of 8.48. In assay [1], `CCCC[C@@H](CC(C)C)NC(=O)[C@H](Cc1c[nH]cn1)NC(=O)CNC(=O)[C@@H](NC(=O)[C@H](C)NC(=O)[C@H](Cc1c[nH]c2ccccc12)NC(=O)[C@H](Cc1c[nH]cn1)NC(C)=O)C(C)C` (Ac-HWAVGH-X8) showed a negative-log IC50 (pIC50) of 8.62. Regarding `COC[C@H](CC(C)C)NC(=O)[C@H](Cc1c[nH]cn1)NC(=O)CNC(=O)[C@@H](NC(=O)[C@H](C)NC(=O)[C@H](Cc1c[nH]c2ccccc12)NC(=O)[C@H](Cc1c[nH]cn1)NC(C)=O)C(C)C` (Ac-HWAVGH-X3), in assay [1], the negative-log IC50 (pIC50) was 8.08. As to `CC(=O)N[C@@H](Cc1c[nH]cn1)C(=O)N[C@@H](Cc1c[nH]c2ccccc12)C(=O)N[C@@H](C)C(=O)N[C@H](C(=O)NCC(=O)N[C@@H](Cc1c[nH]cn1)C(=O)N[C@H](CO)CC(C)C)C(C)C` (Ac-HWAVGH[Leu(ol)]), the pIC50 in assay [1] was 7.09. Same read-out and setting: then `CCC[C@@H](CC(C)C)NC(=O)[C@H](Cc1c[nH]cn1)NC(=O)CNC(=O)[C@@H](NC(=O)[C@H](C)NC(=O)[C@H](Cc1c[nH]c2ccccc12)NC(=O)[C@H](Cc1c[nH]cn1)NC(C)=O)C(C)C` (Ac-HWAVGH-X9), with 8.31.

As to `CCCOC[C@H](CC(C)C)NC(=O)[C@H](Cc1c[nH]cn1)NC(=O)CNC(=O)[C@@H](NC(=O)[C@H](C)NC(=O)[C@H](Cc1c[nH]c2ccccc12)NC(=O)[C@H](Cc1c[nH]cn1)NC(C)=O)C(C)C` (Ac-HWAVGH-X10), the negative logarithm of the IC50 (pIC50) in assay [1] is 8.49. For the molecule `CSCC[C@H](NC(=O)[C@H](CC(C)C)NC(=O)[C@H](Cc1c[nH]cn1)NC(=O)CNC(=O)[C@@H](NC(=O)[C@H](C)NC(=O)[C@H](Cc1c[nH]c2ccccc12)NC(=O)[C@H](Cc1c[nH]cn1)NC(C)=O)C(C)C)C(N)=O`, the pEC50 in assay [2] was 9.70. For the same molecule, the negative logarithm of the IC50 (pIC50) in assay [1] is 8.74.

`CSCC[C@H](NC(=O)[C@H](CC(C)C)NC(=O)[C@H](Cc1c[nH]cn1)NC(=O)[C@@H](C)NC(=O)[C@@H](NC(=O)[C@H](C)NC(=O)[C@H](Cc1c[nH]c2ccccc12)NC(=O)[C@H](Cc1c[nH]cn1)NC(C)=O)C(C)C)C(N)=O`: in assay [2], the negative logarithm of the EC50 (pEC50) was 9.70. The negative logarithm of the IC50 (pIC50) in assay [1] is 8.49. In turn, `CCCCC[C@@H](CC(C)C)NC(=O)[C@H](Cc1c[nH]cn1)NC(=O)CNC(=O)[C@@H](NC(=O)[C@H](C)NC(=O)[C@H](Cc1c[nH]c2ccccc12)NC(=O)[C@H](Cc1c[nH]cn1)NC(C)=O)C(C)C` (Ac-HWAVGH-X11) had a pIC50 in assay [1] of 7.96.

On to `CCOC[C@H](CC(C)C)NC(=O)[C@H](Cc1c[nH]cn1)NC(=O)[C@H](C)NC(=O)[C@@H](NC(=O)[C@H](C)NC(=O)[C@H](Cc1c[nH]c2ccccc12)NC(=O)[C@H](Cc1c[nH]cn1)NC(C)=O)C(C)C`, for which, in assay [1], the negative-log IC50 (pIC50) is 6.39.

For `CCOC[C@H](CC(C)C)NC(=O)[C@H](Cc1c[nH]cn1)NC(=O)[C@@H](C)NC(=O)[C@@H](NC(=O)[C@H](C)NC(=O)[C@H](Cc1c[nH]c2ccccc12)NC(=O)[C@H](Cc1c[nH]cn1)NC(C)=O)C(C)C`, in assay [1], the pIC50 was 8.30. Still for that read-out and setting: then `CCC[C@H](CC(C)C)NC(=O)[C@H](Cc1cnc[nH]1)NC(=O)CNC(=O)[C@@H](NC(=O)[C@H](C)NC(=O)[C@H](Cc1c[nH]c2ccccc12)NC(=O)[C@H](Cc1cnc[nH]1)NC(C)=O)C(C)C` (Ac-HWAVGH-X6), with 8.59. On to `CSCC[C@H](NC(=O)[C@H](CC(C)C)NC(=O)[C@H](Cc1c[nH]cn1)NC(=O)CNC(=O)[C@@H](NC(=O)[C@H](C)NC(=O)[C@H](Cc1c[nH]c2ccccc12)NC(=O)[C@H](Cc1c[nH]cn1)NC(=O)C(C)(C)C)C(C)C)C(N)=O`, for which the pEC50 in assay [2] is 9.70. In assay [1], this molecule showed a negative-log IC50 (pIC50) of 8.39. `CSCC[C@H](NC(=O)[C@H](CC(C)C)NC(=O)[C@H](Cc1c[nH]cn1)NC(=O)[C@H](C)NC(=O)[C@@H](NC(=O)[C@H](C)NC(=O)[C@H](Cc1c[nH]c2ccccc12)NC(=O)[C@H](Cc1c[nH]cn1)NC(C)=O)C(C)C)C(N)=O` had a negative logarithm of the EC50 (pEC50) in assay [2] of 7.70. The same molecule gave a negative logarithm of the IC50 (pIC50) in assay [1] of 6.74. With `CCCC[C@H](CC(C)C)NC(=O)[C@H](Cc1cnc[nH]1)NC(=O)CNC(=O)[C@@H](NC(=O)[C@H](C)NC(=O)[C@H](Cc1c[nH]c2ccccc12)NC(=O)[C@H](Cc1cnc[nH]1)NC(C)=O)C(C)C` (Ac-HWAVGH-X12), in assay [1], the negative-log IC50 (pIC50) was 8.85. In assay [1], `CCCCCC[C@H](CC(C)C)NC(=O)[C@H](Cc1c[nH]cn1)NC(=O)CNC(=O)[C@@H](NC(=O)[C@H](C)NC(=O)[C@H](Cc1c[nH]c2ccccc12)NC(=O)[C@H](Cc1c[nH]cn1)NC(C)=O)C(C)C` (Ac-HWAVGH-X4) showed a pIC50 of 8.55. On the same count and under the same terms, to `CCOC[C@H](CC(C)C)NC(=O)[C@H](Cc1c[nH]cn1)NC(=O)CNC(=O)[C@@H](NC(=O)[C@H](C)NC(=O)[C@H](Cc1c[nH]c2ccccc12)NC(=O)[C@H](Cc1c[nH]cn1)NC(C)=O)C(C)C` (Ac-HWAVGH-X5) belongs 8.21; to `CC(=O)N[C@@H](Cc1c[nH]cn1)C(=O)N[C@@H](Cc1c[nH]c2ccccc12)C(=O)N[C@@H](C)C(=O)N[C@H](C(=O)NCC(=O)N[C@@H](Cc1c[nH]cn1)C(=O)NC(CC(C)C)CC(C)C)C(C)C` (Ac-HWAVGH-{NHCH(iBu)2}), 8.92. Consider `CC(=O)N[C@@H](Cc1c[nH]cn1)C(=O)N[C@@H](Cc1c[nH]c2ccccc12)C(=O)N[C@@H](C)C(=O)N[C@H](C(=O)NCC(=O)N[C@@H](Cc1c[nH]cn1)C(=O)N[C@H](COCCC(C)C)CC(C)C)C(C)C` (Ac-HWAVGH-X1), for which the negative-log IC50 (pIC50) in assay [1] is 7.96.

In general, pIC50 refers to −log10 of the IC50, conventionally taken in molar units. A low value points to a large IC50. As usually defined, the pEC50 is −log10 of the EC50, conventionally taken in molar units. A lower pEC50 goes with a large EC50.

These data come from ChEMBL document CHEMBL1125285, “Gastrin releasing peptide antagonists with improved potency and stability” (J Med Chem, 1991).
